The source of these data is ChEMBL document CHEMBL6071149, “Synthesis and photo-induced anticancer activity of new 2-phenylethenyl-1H-benzo[e]indole dyes” (Eur J Med Chem, 2024).

Each structure is given as a SMILES string. Calls of active or inactive are those of the source. The calls are words filed in the database; no cut-off is given here.

Test [1] is described as follows: Selectivity ratio of EC50 for human ARN-8 cells-derived from human A375 cells under dark condition measured after 72 hrs by MTT assay to EC50 for human ARN-8 cells-derived from human A375 cells pretreated for 4 hrs followed by light irradiation of 10 J/cm2 at 414 nm measured after 68 hrs by MTT assay. The class given is functional, ARN-8 cell. The essentials: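 Ratio of dark EC50 to EC50 after 414 nm irradiation (10 J/cm²). MTT read-out; compound exposure 4 h before irradiation. Each dark value is paired with the matching post-irradiation incubation (20 h or 68 h).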
(Formazan colour is commonly taken as a measure of viable cells.)

For test [2], the system named is G-361. Put plainly: Induction of apoptosis in human G361 cells assessed as increase in cleaved PARP-1 level upto 4 uM pretreated for 4 hrs followed by light irradiation of 10 J/cm2 at 414 nm measured after 20 hrs by Western blot analysis. The note with it: time 24.0 hrs. The class given is functional, cell-based. The essentials: (§1)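 Compound exposure 4 h, then 414 nm irradiation, then 20 h further incubation. Lysates made in RIPA buffer, separated by SDS-PAGE and blotted to nitrocellulose. Primary antibodies in TBS with 4 % BSA and 0.1 % Tween 20, incubated overnight. Peroxidase secondary antibody with chemiluminescent detection. GAPDH served as loading control.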

The test system of test [3] is G-361. Briefly: Induction of apoptosis in human G361 cells assessed as increase in cleaved BAX level upto 4 uM pretreated for 4 hrs followed by light irradiation of 10 J/cm2 at 414 nm measured after 20 hrs by Western blot analysis. The class given is functional, cell-based. The note with it: time 24.0 hrs. The essentials:
as §1

With `COc1ccc(/C=C/C2=Nc3ccc4ccccc4c3C2(C)C)cc1[N+](=O)[O-]`, in test [1], the “Ratio EC50” value was above 28. Besides, the result in the test with G-361 [2] and with G-361 [3] was Active.
